According to ChEMBL document CHEMBL4052605, “Lissoclibadin 1, a Polysulfur Aromatic Alkaloid from the Indonesian Ascidian Lissoclinum cf. badium, Induces Caspase-Dependent Apoptosis in Human Colon Cancer Cells and Suppresses Tumor Growth in Nude Mice” (J Nat Prod, 2017):

What was measured:
HeLa S3 = assay: Antiproliferative activity against human HeLaS3 cells after 24 hrs by WST-1 assay; type: functional, cell-based; settings: HeLa S3, 24 h
How it was run: (§1)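 WST-1 viability assay. Cells seeded at 5 × 10^3 per well and grown 24 h, then given lissoclibadins at 0.1−40 μM (etoposide 1.0−100 μM) in triplicate for 24 h. WST-1 added and absorbance read 4 h later at 450 nm, background subtracted at 650 nm. Viability expressed as % of control; IC50 taken as 50% inhibition of viability. Three experiments, mean ± SD.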

HCT-15 = assay: Antiproliferative activity against human HCT15 cells after 24 hrs by WST-1 assay; type: functional, cell-based; settings: HCT-15, 24 h; how it was run: as §1

IC50 (HeLa S3) [µM]	IC50 (HCT-15) [µM]	SMILES
14.2	15.7	COc1cc(CCN(C)C)c2c(c1O)SSc1c(CCN(C)C)cc(OC)c(O)c1SS2 [LISSOCLIBADIN 7]
16	13.2	COc1c(OC)c2c(c(CCN(C)C)c1SC)Sc1c(OC)c(OC)c(SC)c(CCN(C)C)c1S2 [LISSOCLIBADIN 3]
43.1	19.7	COc1cc([C@@H]2c3cc4c(cc3[C@@H](O[C@@H]3O[C@@H]5CO[C@@H](C)O[C@H]5[C@H](O)[C@H]3O)[C@H]3COC(=O)[C@H]23)OCO4)cc(OC)c1O [ETOPOSIDE]

SMILES	IC50 (HeLa S3) [µM]	IC50 (HCT-15) [µM]
COc1cc(CCN(C)C)c2sc3c(O)c(OC)cc(CCN(C)C)c3ssc2c1O [LISSOCLIBADIN 4]	17.8	17.2
